According to publication PMC4837691 (Molecular pharmaceutics, 2015):

Legend:
[1] = test system: scavenger receptors (liver uptake of 125I-pGL3 polyplexes); experiment: Inhibition of liver uptake of 125I-pGL3 polyplexes by excess PEG-peptide; type: in vivo; details: mice, PEG 5 kDa peptides dosed in excess (not shown)
[2] = test system: liver hepatocytes (luciferase expression); experiment: HD-stimulated / direct HD luciferase gene expression in liver; type: in vivo, mice; details: for fold increase of expression on substitution for the PEG-peptide five Lys shorter: 80 nmol PEG-peptide, 1 μg pGL3, HD-stimulation at 1 hour
Procedure, shortened: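 Triplicate mice received 1 μg pGL3 polyplex with 10, 40 or 80 nmol PEG-peptide in 100 μL HBM by tail vein. After 1 h circulation, 1.8 mL saline (per 20 g mouse) was given hydrodynamically over 5 s by tail vein. Liver bioluminescence was imaged 24 h later and analysed as log10 values. Controls: naked pGL3 with HD at 5 min, and direct HD of pGL3.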

[3] = test system: liver; set-up: species or system mice; details: mouse, in vivo
[4] = test system: serum DNAse; details: cited from earlier work

PEG5kDa-Cys-Trp-Lys15
inhibition of polyplex uptake into the liver when dosed in excess [1]: failed to inhibit polyplex uptake into the liver

PEG30kDa-Cys-Trp-Lys25
fold increase of expression on substitution for the PEG-peptide five Lys shorter [2]: 5 fold
fold increase of expression (over 10 nmol dose) ([2]; 1 μg pGL3 polyplex with 40 nmol PEG-peptide, HD-stimulation at 1 hour): 100 fold
further fold improvement of expression (over 40 nmol dose) ([2]; 1 μg pGL3 polyplex with 80 nmol PEG-peptide, HD-stimulation at 1 hour): 15 fold
maximal percent of polyplex dose taken up by liver [3]: ~30%
percent of polyplex dose taken up by liver [3]: approximately 16%

PEG5kDa-Cys-Trp-Lys18
resistance of polyplexes to metabolism by serum DNAse in vitro [4]: resisted metabolism by serum DNAse in vitro

PEG30kDa-Cys-Trp-Lys20
fold increase of expression on substitution for the PEG-peptide five Lys shorter [2]: 5 fold
